Laboratory results as given in ChEMBL document CHEMBL1157011, “8-Sulfonyl-substituted tetrahydro-1H-pyrido[4,3-b]indoles as 5-HT6 receptor antagonists” (Eur J Med Chem, 2010).

Key:
[1] = target: T1, 5-hydroxytryptamine receptor 6 (Homo sapiens, UniProt P50406); assay: Antagonist activity at human recombinant 5HT6 receptor expressed in HEK293 cells assessed as inhibition of serotonin-induced cAMP production by LANCE assay; assay type: functional, cell-based; settings: read-out: IC50
Summary of the method: (§1)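 HEK-293 cells with a tetracycline-inducible (T-Rex) human 5-HT6 receptor, grown in DMEM/10% FBS with blasticidin S and zeocin and induced with tetracycline the day before. Medium was swapped for HBSS with 1 mM MgCl2, 1 mM CaCl2, IBMX and 5 mM HEPES, pH 7.4. Compounds (0.1% DMSO) were added 15 min at RT, then 10 nM serotonin for 30 min. cAMP read by LANCE; 2 independent experiments in duplicate.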

[2] = target: T1, 5-hydroxytryptamine receptor 6; assay: Antagonist activity at human recombinant 5HT6 receptor expressed in HEK293 cells assessed as inhibition of serotonin-induced cAMP production by LANCE assay relative to serotonin; assay type: functional, cell-based; summary of the method: as §1
[3] = target: T1, 5-hydroxytryptamine receptor 6; assay: Binding affinity to human recombinant 5HT6 receptor
[4] = target: 5-hydroxytryptamine receptor 6 (Rattus norvegicus, UniProt P31388); assay: Binding affinity to rat recombinant 5HT6 receptor
Chain of 5-hydroxytryptamine receptor 6 (Rattus norvegicus, UniProt P31388) (P31388 whole entry): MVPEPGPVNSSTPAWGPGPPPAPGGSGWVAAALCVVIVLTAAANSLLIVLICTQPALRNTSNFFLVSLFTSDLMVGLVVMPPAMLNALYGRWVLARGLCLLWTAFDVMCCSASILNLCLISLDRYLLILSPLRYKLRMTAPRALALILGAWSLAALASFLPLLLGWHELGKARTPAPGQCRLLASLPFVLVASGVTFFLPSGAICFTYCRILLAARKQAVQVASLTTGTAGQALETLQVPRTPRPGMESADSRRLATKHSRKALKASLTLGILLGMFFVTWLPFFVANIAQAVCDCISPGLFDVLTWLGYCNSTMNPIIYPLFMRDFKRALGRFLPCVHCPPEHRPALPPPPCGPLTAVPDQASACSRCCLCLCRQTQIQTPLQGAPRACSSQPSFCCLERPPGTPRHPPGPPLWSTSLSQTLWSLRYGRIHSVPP

[5] = target: T2, 5-hydroxytryptamine receptor 1A (Homo sapiens, UniProt P08908); assay: Binding affinity to 5HT1A receptor by radioligand displacement assay
T2 sequence (P08908 whole entry): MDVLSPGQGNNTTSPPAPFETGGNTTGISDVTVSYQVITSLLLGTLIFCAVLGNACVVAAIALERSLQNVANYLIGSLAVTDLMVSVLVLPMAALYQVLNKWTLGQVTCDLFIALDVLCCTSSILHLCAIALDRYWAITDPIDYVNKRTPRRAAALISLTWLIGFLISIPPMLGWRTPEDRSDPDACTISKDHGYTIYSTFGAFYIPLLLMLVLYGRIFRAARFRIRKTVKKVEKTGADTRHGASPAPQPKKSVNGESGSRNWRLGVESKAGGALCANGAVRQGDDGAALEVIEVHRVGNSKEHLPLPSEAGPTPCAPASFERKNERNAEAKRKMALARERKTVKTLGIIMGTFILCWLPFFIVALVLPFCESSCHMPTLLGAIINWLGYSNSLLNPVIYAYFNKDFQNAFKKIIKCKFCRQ

[6] = target: T3, 5-hydroxytryptamine receptor 2C (Homo sapiens, UniProt P28335); assay: Binding affinity to 5HT2C receptor by radioligand displacement assay
T3 sequence (P28335 whole entry): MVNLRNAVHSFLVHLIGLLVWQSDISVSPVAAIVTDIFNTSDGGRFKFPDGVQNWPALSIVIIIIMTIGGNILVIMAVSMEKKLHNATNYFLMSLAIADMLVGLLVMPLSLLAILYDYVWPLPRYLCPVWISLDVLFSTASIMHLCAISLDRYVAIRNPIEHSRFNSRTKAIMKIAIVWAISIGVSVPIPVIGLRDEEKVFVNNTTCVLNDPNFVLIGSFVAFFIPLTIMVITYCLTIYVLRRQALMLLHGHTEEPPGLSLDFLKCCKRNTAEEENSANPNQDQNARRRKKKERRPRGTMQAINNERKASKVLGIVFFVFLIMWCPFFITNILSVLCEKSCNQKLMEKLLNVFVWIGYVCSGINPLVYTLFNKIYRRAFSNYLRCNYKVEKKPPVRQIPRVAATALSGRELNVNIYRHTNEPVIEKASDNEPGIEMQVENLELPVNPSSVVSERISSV
Summary of the method: (§2)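 Competitive displacement of the corresponding radioligand, run by an outside contract lab under its internal protocols. Data from one representative experiment in duplicate.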

[7] = target: T1, 5-hydroxytryptamine receptor 6; assay: Binding affinity to human recombinant 5HT6 receptor by radioligand displacement assay; summary of the method: as §2
[8] = target: 5-hydroxytryptamine receptor 7 (Homo sapiens, UniProt P34969); assay: Binding affinity to 5HT7 receptor by radioligand displacement assay; summary of the method: as §2
Chain of 5-hydroxytryptamine receptor 7 (P34969 whole entry): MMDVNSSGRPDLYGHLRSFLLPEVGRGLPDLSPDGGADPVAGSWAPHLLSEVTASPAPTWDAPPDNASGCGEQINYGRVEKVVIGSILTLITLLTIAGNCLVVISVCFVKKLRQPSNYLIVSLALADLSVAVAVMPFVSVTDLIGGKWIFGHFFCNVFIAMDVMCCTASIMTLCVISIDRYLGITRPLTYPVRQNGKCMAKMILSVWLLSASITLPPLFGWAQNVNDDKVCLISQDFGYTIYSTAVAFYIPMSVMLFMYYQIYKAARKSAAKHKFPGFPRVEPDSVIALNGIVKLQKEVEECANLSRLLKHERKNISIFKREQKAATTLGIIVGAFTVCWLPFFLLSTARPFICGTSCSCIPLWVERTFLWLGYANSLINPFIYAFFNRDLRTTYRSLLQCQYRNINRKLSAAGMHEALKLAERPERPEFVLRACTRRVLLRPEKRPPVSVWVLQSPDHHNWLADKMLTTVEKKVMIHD

T1 sequence (P50406 whole entry): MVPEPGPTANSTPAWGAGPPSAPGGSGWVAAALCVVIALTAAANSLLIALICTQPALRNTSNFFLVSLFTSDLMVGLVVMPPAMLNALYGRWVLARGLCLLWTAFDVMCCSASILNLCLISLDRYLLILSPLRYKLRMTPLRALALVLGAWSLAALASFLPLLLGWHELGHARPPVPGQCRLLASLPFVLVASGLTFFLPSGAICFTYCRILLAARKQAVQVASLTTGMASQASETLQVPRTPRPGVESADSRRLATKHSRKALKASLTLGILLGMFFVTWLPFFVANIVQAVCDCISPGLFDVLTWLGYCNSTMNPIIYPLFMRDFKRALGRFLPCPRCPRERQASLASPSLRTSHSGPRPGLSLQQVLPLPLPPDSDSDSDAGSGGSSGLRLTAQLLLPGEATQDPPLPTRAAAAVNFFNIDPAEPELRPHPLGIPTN

Question: For CN1CCc2[nH]c3ccc(S(=O)(=O)N(C)C)cc3c2C1, which IC50 [1] is on record?
Answer: 26000 nM

Question: And the Imax [2]?
Answer: 100%

Question: With CN1CCc2[nH]c3ccc(S(=O)(=O)c4cccnc4)cc3c2C1 as the compound, how does the IC50 [1] read?
Answer: 3400 nM

Question: And the Imax [2]?
Answer: 100%

Question: CN1CCc2c(c3cc(S(=O)(=O)c4ccccc4)ccc3n2CCc2ccccn2)C1 was tested. Which Imax [2] did it give?
Answer: 100%

Question: With Cc1ccc2c(c1)c1c(n2CCc2ccc(C)nc2)CCN(C)C1 [LATREPIRDINE] as the compound, how does the Ki [3] read?
Answer: 26 nM

Question: And the Ki [4]?
Answer: 119 nM

Question: And the Imax [2]?
Answer: 100%

Question: And the Ki [5]?
Answer: > 100 nM

Question: And the Ki [6]?
Answer: 76 nM

Question: What about the Ki [7] of the same compound?
Answer: 34 nM

Question: What about the Ki [8] of the same compound?
Answer: 8 nM

Question: For Cc1ccc(S(=O)(=O)n2c3c(c4cc(S(=O)(=O)c5ccccc5)ccc42)CN(C)CC3)cc1, which IC50 [1] is on record?
Answer: 28000 nM

Question: What about the Imax [2] of the same compound?
Answer: 100%
